An excerpt weighted towards active compounds, which were near 2.3% of everything screened.
C8 TRAIL sens – caspase-8 TRAIL sensitization. NB7+C8 cells + TRAIL, ATPlite viability luminescence. inhibition (viability loss, TRAIL sensitization), % at 10 µM. hit rate 1% among 360,000. AID 624354;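 active = compounds causing at least 50% loss of cell viability in the single-dose screen, relative to plate controls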
STAT1 blocker – reduces IFN-gamma driven STAT1 reporter signal; inhibition, % at 5.5 µM; NIH 3T3 STAT1-luciferase reporter, luminescence; hit rate 0.35% among 200,000;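 active = inhibition above a set limit, the mean inhibition across all tested compounds plus 3 SD, cut at about 34% in these data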;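 note: 0% = IFN-gamma with DMSO and 100% = IFN-gamma with 300 µM nifuroxazide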
PPC-1+TRAIL kill – compounds killing PPC-1 cancer cells with TRAIL present (potentiator screen, no TRAIL-free arm). PPC-1 cells + TRAIL, ATPLite viability luminescence. cell killing (% activity), % at 4 µM or 5 µM. hit rate 0.41% among 220,000. AID 1443;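 active = cell killing above 50% in the first pass at 4 µM, then a duplicate retest at 5 µM averaging 50% or more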;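 note: plate controls were cells with TRAIL plus DMSO for no effect and medium-only wells lacking cells for full effect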
HSP90 refold inh – inhibitors of HSP90 luciferase refolding in rabbit reticulocyte lysate. luciferase refolding luminescence, 3 h. inhibition, % at 5.6 µM. hit rate 0.91% among 290,000. AID 1789;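 active = inhibition above the screen-wide mean plus 3 SD, computed separately per campaign, cut at about 16% in these data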;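 note: 0% = DMSO wells and 100% = 60 µM geldanamycin wells; inhibitors lower the luminescence because luciferase stays unfolded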
STAT3 activator – activators of IL-6 induced STAT3 signaling. U3A cells, IL-6 STAT3-luciferase reporter, luminescence; 100% = signal with IL-6 EC80 alone. activation (% of control), % at 5.6 µM. hit rate 0.91% among 190,000;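 active = activation above the screen-wide mean of compound activation plus 3 SD, cut at about 130% in these data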;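 note: 0% = background luminescence of wells with medium and substrate only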
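System – human U3A cells carrying STAT3-luciferase construct · Probe or stimulus – Interleukin-6, 33 ng/mL · Schedule – compound 1 h, then IL-6 6 h at 37 °C · Signal – luminescence from STAT3-driven luciferase reporter · Evaluation – percent of IL-6-only median luminescence · Benchmarks – IL-6-only high control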
STAT3 blocker – STAT3 signaling inhibition. hit rate 0.89% among 190,000. U3A cells, IL-6 STAT3-luciferase reporter, luminescence; host cell line lacks STAT1. AID 862. inhibition, % at 5.5 µM;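 active = inhibition above the mean inhibition across all screened compounds plus 3 SD, cut at about 44% in these data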;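 note: 0% = DMSO only wells and 100% = 100 µM nifuroxazide control wells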
PPC-1 tox – PPC-1 cell cytotoxicity; cytotoxicity, % at 5 µM; PPC-1 viability, ATPlite luminescence, overnight; shares compounds with PPC-1+TRAIL kill; AID 1447; hit rate 50% among 1,200;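 active = reconfirmed compounds whose average cytotoxicity reaches 50% or more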;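 note: 0% = DMSO-treated cells and 100% = wells holding medium but no cells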
* marks the source's active call; other numbers are inactive results; nt = not tested or not shown.

SMILES	C8 TRAIL sens	STAT1 blocker	PPC-1+TRAIL kill	HSP90 refold inh	STAT3 activator	STAT3 blocker	PPC-1 tox
COCCn1c(C)cc(C2=NNC(=NC3CC3)SC2)c1C	78*	97*	89*	70*	10	103*	88*
Cc1cccc(C(=O)N2CCCCCC2)c1	-3	-2	0	3	107	-2	nt
Cc1nn(C)c(C)c1C1Nc2ccccc2C(=O)N1O (centres undefined)	3	2	-14	-3	98	5	nt
COc1ccc(NC(=O)N2CCCc3ccccc32)cc1OC	3	nt	nt	-3	nt	nt	nt
CCN(CC)S(=O)(=O)c1ccc(-c2cn3cc(Cl)ccc3n2)cc1	21	nt	nt	-2	nt	nt	nt
COc1cccc(C(C)(O)c2nc(-c3cc4ccccc4o3)cs2)c1 (centres undefined)	10	nt	nt	nt	nt	nt	nt
O=C(Nc1ccc2c(c1)OCO2)c1cccs1	22	-28	13	-1	112	-11	nt
COCCN1CCN(c2cc(-c3ccccc3)nc3cc(-c4cccc(F)c4)nn23)CC1	41	6	14	-6	92	11	6
CCOc1ccc(-c2cc(C(=O)N3CCN(c4ccccn4)CC3)c3ccccc3n2)cc1	89*	-17	81*	0	107	-3	82*
c1ccc(-c2noc(-c3ccc4c(c3)OCO4)n2)nc1	85*	54*	87*	41*	12	107*	88*
O=C(NCCc1cccc(Cl)c1)c1cc2ccccc2oc1=O	12	nt	nt	-5	nt	nt	nt
Cc1ccc(C(=O)O/N=C(\N)Cc2ccc([N+](=O)[O-])cc2)c(Cl)c1	-1	nt	0	5	nt	nt	nt
O=C(CSc1nnc(Cc2cccs2)n1C1CCCCC1)N1CCCc2ccccc21	20	2	2	5	107	0	7
Cc1nn(C)cc1/C=C/C(=O)c1cccs1	38	-14	23	-4	119	-18	6
c1cncc(CNc2ncnc3ccc(-c4ccc5c(c4)OCCO5)cc23)c1	-10	nt	nt	nt	nt	nt	nt
COc1ccccc1CNC(=O)COc1ccccc1C(=O)c1cnn(-c2ccccc2)c1	12	nt	nt	nt	nt	nt	nt
CCOC(=O)CSc1nc2sc3c(c2c(=O)n1-c1ccc(C)cc1)CCN(C)C3	1	nt	nt	-3	nt	nt	nt
COc1ccc(-c2oc3c(c2C(=O)OCCCO)C(OCCCCCO)CCC3)cc1 (centres undefined)	20	nt	nt	nt	nt	nt	nt
Clc1ccc(OCc2nc3ccccc3[nH]2)cc1	37	-51	33	1	87	20	36
Cc1cccc(-n2cc3c(=O)n(C)c(=O)n(C)c3c2)c1	14	-10	11	3	82	25	nt
CCc1nc2c(OCc3ccc(Cl)cc3)cccn2c1N(C)C(=O)c1ccc(C)cc1	-4	nt	nt	nt	nt	nt	nt
CCC(C)(C)c1ccc(OCCCC[n+]2cccc(C)c2C)c(C(C)(C)CC)c1	36	nt	62*	8	nt	nt	58*
C/C(=C(\C#N)C(=O)NCCN1CCOCC1)N(C)C	10	-7	-7	4	98	4	nt
CC(C)Sc1nnc(CNC(=O)C23CC4CC(CC(C4)C2)C3)n1Cc1ccccc1	-6	3	22	3	98	1	nt
COc1ccc(NC(=O)c2ccc3nc[nH]c3c2)cc1	19	nt	nt	1	nt	nt	nt
SMILES	C8 TRAIL sens	STAT1 blocker	PPC-1+TRAIL kill	HSP90 refold inh	STAT3 activator	STAT3 blocker	PPC-1 tox
Cc1cc(NC(=O)c2ccc3c(c2)OCCO3)ccc1NC(=O)c1ccco1	63*	-8	51*	-1	97	8	50
CCc1ccc(C2C(=O)c3ccccc3C2=O)cc1	28	nt	nt	nt	nt	nt	nt
CNC(CC(C)C)C(=O)NC1C(=O)NC(CC(N)=O)C(=O)NC2C(=O)NC3C(=O)NC(C(=O)NC(C(=O)O)c4cc(O)cc(O)c4-c4cc3ccc4O)C(O)c3ccc(c(Cl)c3)Oc3cc2cc(c3OC2OC(CO)C(O)C(O)C2OC2C[C@](C)(N)C(O)C(C)O2)Oc2ccc(cc2Cl)C1O (some centres undefined)	-4	nt	nt	nt	nt	nt	nt
O=C(CNC(=O)N1CC(=O)Nc2ccccc21)Nc1ccc(Cl)cc1	1	nt	nt	0	nt	nt	nt
CCOC(=O)c1sc(NC(=O)Cc2ccc(F)cc2)nc1C	-18	-8	17	-1	91	13	nt
O=C(NCCc1ccccc1)C1CCC(CNc2c(N3CCCCC3)c(=O)c2=O)CC1 (centres undefined)	14	9	12	4	99	0	nt
Cc1ccc(N/C=C/C(=O)c2cccs2)cc1	88*	83*	86*	-5	18	98*	85*
CCC(C)c1ccc(-c2cc(C(=O)OCC(=O)Nc3cc(C)on3)c3ccccc3n2)cc1 (centres undefined)	83*	-9	83*	3	83	20	80*
CCC(Oc1ccccc1OC)C(=O)Nc1ccc2c(c1)n(C)c(=O)n2C (centres undefined)	-9	nt	nt	2	nt	nt	nt
CCOC(=O)c1nn(-c2ccc3c(c2)OCCO3)cc1O	54*	2	48	3	86	20	49
O=C(Nc1ccc2nccnc2c1)Nc1ccccc1Cl	30	nt	nt	6	nt	nt	nt
Nc1nn2cc(-c3ccccc3)nc2c2ccccc12	56*	-47	47	8	135*	-40	51*
COC(=O)C1CCN(C(=O)c2ccc3nccnc3c2)CC1	-26	nt	nt	-4	nt	nt	nt
Cn1c(N/N=C/c2c[nH]c3ccccc23)nc2ccccc21	46	-22	4	0	123	-24	nt
COc1ccc2oc(-c3ccc(C)c(NC(=O)CSc4ccc(Cl)cc4)c3)nc2c1	0	6	-3	0	108	2	nt
O=C(Nc1ccc2c(c1)OCCO2)c1ccc2nccnc2c1	68*	-28	50	14	63	50*	49
O=c1c(-c2ccc3c(c2)OCCO3)coc2cc(O)cc(O)c12	32	-21	34	2	93	12	36
COc1cc(/C=C2\C(=O)N(c3ccccc3)N=C2C)ccc1Oc1ccc([N+](=O)[O-])cc1[N+](=O)[O-]	10	4	-3	3	99	5	nt
CSc1nc(Oc2ccccc2)c2sccc2n1	-1	0	-1	0	113	-10	nt
O=C(CSc1ccc(Cl)cc1)N1CCOCC1	-4	-16	1	-2	105	-2	5
CCC(=O)N1CCc2cc(S(=O)(=O)N3CCc4ccccc43)ccc21	12	3	-3	3	77	32	-3
COC(=O)c1ccc(NC(=O)CN(C)S(=O)(=O)c2ccc(OC)c(C)c2)cc1	-8	9	-10	0	89	18	-2
C=CCn1c(SCC(=O)NC(=O)NCCC)nnc1C1CCCCC1	-8	-10	-1	3	102	2	3
Cn1cnnc1Sc1ccc(C(=O)OCC(=O)NC2CC2)cc1[N+](=O)[O-]	0	2	14	-2	107	-2	1
Cc1cccc2sc(NNC(=O)c3cc(=O)c4ccccc4o3)nc12	17	0	32	-5	nt	nt	nt
